Experimental data reported in PMC11962390 (Molecular Cancer Therapeutics, 2025).

Columns and labels:
[1] = test system: P10_rPlfl patient-derived organoid; experiment: Organoid drug-response profiling; type: cell-based, human; conditions: organoid P10_rPIfl, 96 hours
Outline: (§1)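 Patient-derived HGSC organoids were embedded in BME-2 droplets in 384-well ultralow-attachment plates and grown 7–10 days with medium changes every 2–3 days. Test compounds were added in five 10-fold dilutions, with DMSO and 10 μmol/L bortezomib as controls. After 96 h at 37°C, wells were stained 2 h with CellTox Green and Hoechst 33342 (5 μg/mL final) and imaged confocally. Survival was normalized to controls and fitted by four-parameter fit (bottom 0), mean ± SD, n = 2.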

OV231-CP30 spheres = experiment: 3D CellTiter-Glo cell viability assay of spheres; type: cell-based, human; conditions: OV231-CP30 grown in 3D (spheroids), 48 hours
Outline: (§2)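 Cells (500) were seeded in MammoCult with proliferation supplement in ultralow-attachment 96-well plates to form spheres. Seven days after plating, the spheres were treated with the test compound. CellTiter-Glo 3D luminescence was read 48 h later. Dose–response curves were fitted by sigmoidal variable-slope fit.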

JHUEM7 cells = experiment: MTT cell viability assay; type: cell-based, human; conditions: TNIK-null JHUEM7, 48 hours, Fig. 3K
OV-UM50.2 cells = experiment: 3D CellTiter-Glo cell viability assay; type: cell-based, human; conditions: OV-UM50.2, 3D, 48 hours
[2] = test system: panel of 377 human wild-type kinases; experiment: Kinase selectivity profiling, KinaseProfiler; type: biochemical; conditions: of 377 human wildtype kinases
Outline: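 Radiometric 33P transfer from [γ-33P]ATP to peptide/protein substrates was used, in 8 mmol/L MOPS pH 7.0 with 0.2 mmol/L EDTA and kinase-specific metal supplements. Lipid and atypical kinases were run by HTRF in HEPES buffer. […] Output was % activity remaining, with full inhibition set by reference inhibitors.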

FT194 cells = experiment: CellTiter-Glo cell viability assay; type: cell-based, human; conditions: nonmalignant fallopian tube secretory cell line FT194, 48 hours
Outline: (§3)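 2D culture in the cells' own medium in 96-well plates. Cells were treated with a dose curve of test compound one day after plating. CellTiter-Glo luminescence was read after 48 h. Viability was expressed as fold change to DMSO (mean ± SEM, n = 3). EC50 came from a sigmoidal variable-slope fit.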

OV-UM52.1 cells = experiment: 3D CellTiter-Glo cell viability assay; type: cell-based, human; conditions: OV-UM52.1, 3D, 48 hours
Outline: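 Primary HGSC cells were grown as 3D spheres in MammoCult with supplement on ultralow-attachment plates and treated with a dose curve of test compound. CellTiter-Glo 3D luminescence was read after 48 h. Values were expressed relative to DMSO (mean ± SEM, n = 3). The curve was fitted with bottom constrained to 0 and top to 1.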

OV-UM32.1 cells = experiment: 3D CellTiter-Glo cell viability assay; type: cell-based, human; conditions: OV-UM32.1, 3D, 48 hours
OV231-CP30 cells [3] = experiment: MTT cell viability assay; type: cell-based, human
FT237 cells [4] = experiment: CellTiter-Glo cell viability assay; type: cell-based, human; conditions: nonmalignant fallopian tube secretory cell line FT237, 48 hours
Outline: as §3

HEC1B cells = experiment: MTT cell viability assay; type: cell-based, human; conditions: dose response up to 10 μmol/L, 48 hours, unable to generate an EC50
[5] = test system: P12_rPer patient-derived organoid; experiment: Organoid drug-response profiling; type: cell-based, human; conditions: 96 hours
Outline: as §1

OV81-CP40 cells [6] = experiment: CellTiter-Glo cell viability assay; type: cell-based, human
OV81-CP40 spheres = experiment: 3D CellTiter-Glo cell viability assay of spheres; type: cell-based, human; conditions: OV81-CP40 grown in 3D (spheroids), 48 hours
Outline: as §2

[7] = test system: P8_rAsc patient-derived organoid; experiment: Organoid drug-response profiling; type: cell-based, human; conditions: 96 hours
Outline: as §1

OV81-CP40 cells [8] = experiment: MTT cell viability assay; type: cell-based, human
[9] = test system: canonical Wnt pathway activation (reporter TOP-GFP) in OV81-CP40 cells; experiment: TOP-GFP and FOP-GFP assay; type: cell-based, human; conditions: OV81-CP40, 6 hours, 20 mmol/L LiCl, […] NCB-0846 or 100 nmol/L NVP-2
Outline: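 OV81-CP40 cells stably expressing lentiviral TOP-GFP or FOP-GFP reporters were plated and treated one day later for 6 h with LiCl and/or test compounds. Cells were harvested, PBS-washed and run by flow cytometry at 10,000 cells per sample, gating the top ~10% GFP-positive cells. Results were given as TOP/FOP, mean ± SEM, n = 3, by one-way ANOVA.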

OV231-CP30 cells [10] = experiment: CellTiter-Glo cell viability assay; type: cell-based, human; conditions: OV231-CP30, 48 hours, Fig. 2B
Outline: as §3

primary HGSC organoids = experiment: Organoid drug-response profiling, whole panel; type: cell-based, human; conditions: 96 hours
Outline: as §1

FT237 cells [11] = experiment: MTT cell viability assay; type: cell-based, human; conditions: FT237, 48 hours, nondeterminable up to highest dose, Supplementary Fig. S5D
[12] = OV81-CP40, MTT used to generate CI, Fig. 2D

OC1CCC(Oc2cccc3cnc(Nc4ccc5nc[nH]c5c4)nc23)CC1 (stereo not shown) [NCB-0846]
IC50 [1]: > 10000 nM
EC50 (OV231-CP30 spheres): 1590 nM
reduction in cell viability at maximal doses (JHUEM7 cells): ~50%
EC50 (OV-UM50.2 cells): 1600 nM
number of kinase hits [2]: 175
response of cell viability to dose curve (FT194 cells): minimally responsive
EC50 (OV-UM52.1 cells): 2610 nM
EC50 (OV-UM32.1 cells): 4330 nM
EC50 (OV231-CP30 cells [3]; OV231-CP30, MTT used to generate CI, Fig. 2D): 440 nM
response of cell viability to dose curve (FT237 cells [4]): minimally responsive
EC50 (HEC1B cells): > 10000 nM
IC50 [5]: 4020 nM
EC50 (OV81-CP40 cells [6]; OV81-CP40, 48 hours, Fig. 2B): 465 nM
EC50 (OV81-CP40 cells [6]; OV81-CP40, LiCl+-treated cells (20 mmol/L LiCl), 48 hours, Fig. 3A): 2120 nM
EC50 (OV81-CP40 cells [6]; OV81-CP40, LiCl−-treated cells, 48 hours, Fig. 3A): 585 nM
EC50 (OV81-CP40 cells [6]; OV81-CP40 transfected with siCDK9 9, 48 hours, Fig. 5C): 161 nM
EC50 (OV81-CP40 cells [6]; OV81-CP40 transfected with siCDK9 11, 48 hours, Fig. 5C): 142 nM
EC50 (OV81-CP40 cells [6]; OV81-CP40 transfected with siControl, 48 hours, Fig. 5C): 399 nM
EC50 (OV81-CP40 spheres): 710 nM
IC50 [7]: > 10000 nM
EC50 (OV81-CP40 cells [8]; [12]): 464 nM
TOP-GFP induction after LiCl addition [9]: significantly decrease
EC50 (OV231-CP30 cells [10]): 584 nM

N.N.O=C([O-])C1(C(=O)[O-])CCC1.[Pt+2] [Carboplatin, carboplatin]
survival (primary HGSC organoids; all 13 organoids tested, at 10 μmol/L): ≥ 50%
IC50 (primary HGSC organoids; five of the 13 organoids): < 100000 nM
reduction in survival (primary HGSC organoids; only one organoid, at 100 μmol/L): greater than 70%

COC[C@@H](C)NC1CCC(Nc2cc(-c3cccc(NCC4(C#N)CCOCC4)n3)c(Cl)cn2)CC1 (stereo partly shown) [NVP-2]
EC50 (OV231-CP30 spheres): 60.3 nM
EC50 (OV81-CP40 spheres): 52.1 nM
EC50 (FT237 cells [11]): > 80 nM
EC50 (OV81-CP40 cells [8]; OV81-CP40, 48 hours, Supplementary Fig. S5D): 12.7 nM
TOP-GFP induction after LiCl addition [9]: significantly decrease

OC1CCC(Oc2cccc3cnc(Nc4ccc5nc[nH]c5c4)nc23)CC1 (stereo not shown) [NCB-0970]
EC50 (OV231-CP30 cells [3]; read-out: 48-hour EC50, OV231-CP30, 48 hours, Supplementary Fig. S2E): 3640 nM
EC50 (OV81-CP40 cells [8]; read-out: 48-hour EC50, OV81-CP40, 48 hours, Supplementary Fig. S2E): 9920 nM

N.N.[Cl][Pt][Cl] [cisplatin]
EC50 (OV-UM50.2 cells): 22200 nM
EC50 (OV-UM52.1 cells): 9630 nM
EC50 (OV-UM32.1 cells): 12900 nM
EC50 (OV81-CP40 cells [8]; [12]): non determinable (ND)
